Data on twelve molecules can be found in ChEMBL document CHEMBL4004863, “Design, synthesis, biological evaluation and X-ray structural studies of potent human dihydroorotate dehydrogenase inhibitors based on hydroxylated azole scaffolds” (Eur J Med Chem, 2017).

Structures are written as SMILES. Values after ≈ are worked out from the molar mass of the structure shown. Active and inactive are the calls of the source. The calls are words filed in the database; no cut-off is given here. Bounds are passed on as bounds.

Series [1] is described as follows: Stability in human Jurkat cells assessed as parent compound remaining at 100 uM after 72 hrs by HPLC-UV method. It is filed as ADME, cell-based. To be noted: read-out: Stability.
Series [2] concerns Jurkat. Briefly: Cytotoxicity against human Jurkat T cells assessed as compound concentration required to induce up to 30% cell death after 72 hrs by CellTox green assay.
Series [3] can be described thus: Solubility in pH 7.4 PBS buffer at 1 mg after 24 hrs by HPLC-UV method. The series is classed as physicochemical.
In series [4] the test system is Jurkat. Kind of series: Antiproliferative activity against human Jurkat T cells assessed as DNA content after 72 hrs by Hoechst 33258 dye based fluorometric method. The series is classed as functional, cell-based. Put shortly:
(§1)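 Jurkat T cells grown in X-VIVO 15 with 10% FBS and antibiotic-antimycotic at 37 °C, 5% CO2, passages 5–10, mycoplasma-free, STR-authenticated. IC50 came from nonlinear regression, mean ± SE of three experiments. Uridine, where added, was at 100 μM.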

Series [5] concerns Jurkat. Kind of series: Antiproliferative activity against human Jurkat T cells assessed as DNA content up to 200 uM after 72 hrs in presence of exogenous uridine by Hoechst 33258 dye based fluorometric method. The series is classed as functional, cell-based. The essentials:
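Jurkat T cells grown in X-VIVO 15 with 10% FBS and antibiotic-antimycotic at 37 °C, 5% CO2, passages 5–10, mycoplasma-free, STR-authenticated. 5×10^3 cells were exposed to 0.001–200 μM compound or DMSO vehicle for 72 h, lysed in 0.02% SDS/SSC, and stained with Hoechst 33258 (ex 355/em 460 nm). IC50 came from nonlinear regression, mean ± SE of three experiments. Uridine, where added, was at 100 μM.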

For series [6], the system named is PBMC. Kind of series: Immunosuppressive activity against human PBMC assessed as inhibition of PHA-stimulated cell proliferation preincubated for 2 hrs followed by PHA stimulation for 72 hrs by BrdU incorporation assay. It is filed as functional, cell-based. In general terms: Incorporation of labelled thymidine or its analogues reports DNA synthesis.
In series [7] the test system is Jurkat. Kind of series: Antiproliferative activity against human Jurkat T cells assessed as DNA content up to 100 uM after 72 hrs in presence of exogenous uridine by Hoechst 33258 dye based fluorometric method. It is filed as functional, cell-based. Put shortly:
as §1

Series [8] can be described thus: Selectivity index, ratio of compound concentration required to induce up to 30% cell death in human Jurkat T cells to IC50 for antiproliferative activity against human Jurkat T cells. It is filed as functional. Put shortly: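 Ratio of two Jurkat T-cell readouts, both after 72 h compound or DMSO exposure of 5×10^3 cells/well. The numerator is the concentration causing ≥30% cytotoxicity by CellTox green (0.001–100 μM). Cells were grown in X-VIVO 15 with 10% FBS; three independent experiments.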

Series [9] in a line: Solubility in pH 7.4 PBS buffer with 1% DMSO at 1 mg after 24 hrs by HPLC-UV method. It is filed as physicochemical.
A short description of series [10]: Solubility in human Jurkat cell growing medium with 1% DMSO at 1 mg after 24 hrs by HPLC-UV method. It is filed as physicochemical.

Turning to `Cn1nnc(O)c1C(=O)Nc1c(F)c(F)c(-c2ccccc2)c(F)c1F`, the remaining at 72 h, 100 µM in [1] worked out at 99%. In addition, the Activity in series [2] was found to be 8.3 µM. For the same molecule, the solubility (as a rule, how much of the substance goes into solution per volume) at 24 h in series [3] was 48 µM (≈ 17.6 µg/mL). The half-inhibitory concentration (IC50) (commonly the concentration that gives 50% inhibition) in [4] turned out to be 5.82 µM.

As to `Cn1nc(O)c(C(=O)Nc2c(F)cc(-c3ccccc3)cc2F)n1`, in series [2], the Activity was determined as 49.3 µM. The 50% inhibitory concentration (IC50) in series [4] was determined as 13.3 µM.

Consider `C/C(O)=C(\C#N)C(=O)Nc1ccc(C(F)(F)F)cc1` [TERIFLUNOMIDE], for which the remaining at 72 h, 100 µM in series [1] amounted to 101%. Moreover, the result in series [5] was inactive. Also, the Activity in series [2] came to 53 µM. Further, the half-inhibitory concentration (IC50) in series [6] was determined as 54.3 µM.

On to `O=C(Nc1c(F)c(F)c(-c2ccccc2)c(F)c1F)c1no[nH]c1=O`, for which the Activity in [2] was greater than 100 µM. Further, in series [4], the 50% inhibitory concentration (IC50) worked out at 59.7 µM.

For the molecule `Cn1nc(O)c(C(=O)Nc2ccc(-c3ccccc3)cc2F)n1`, the Activity in series [2] was 56.8 µM. The half-maximal inhibitory concentration (IC50) in [4] was determined as 35.7 µM.

Turning to `O=C(Nc1c(F)c(F)c(-c2ccccc2)c(F)c1F)c1nsnc1O`, in series [1], the remaining at 72 h, 100 µM was found to be 80%. In series [7], the outcome was inactive. Besides, the Activity in series [2] is 78 µM. The solubility at 24 h in series [3] worked out at 1690 µM (≈ 626 µg/mL). Besides, the IC50 in series [6] was 6.2 µM; in [4] it was 1.04 µM. The “Selectivity Index” value in [8] amounted to 70.

For the molecule `Cc1c(-c2ccc(-c3ccccc3F)cc2)nc2ccc(F)cc2c1C(=O)O` [BREQUINAR], the remaining at 72 h, 100 µM in series [1] is 98%. Besides, the outcome in [7] was inactive. In series [2], the Activity amounted to 45 µM. For the same molecule, the solubility at 24 h in [3] worked out at 359 µM (≈ 135 µg/mL). Moreover, the concentration for half-maximal inhibition (IC50) in series [6] worked out at 4.3 µM; in series [4], 0.93 µM.

Take `Cc1c(C(=O)Nc2c(F)c(F)c(-c3ccccc3)c(F)c2F)c(O)nn1C`: the remaining at 72 h, 100 µM in [1] was found to be 94%. Further, in series [7], the result was inactive. The solubility at 24 h is 7 µM (≈ 2.66 µg/mL) in series [9], greater than 100 µM in series [10] and less than 0.1 µM in [3]. Also, the Activity in [2] was 82 µM. Moreover, the concentration for half-maximal inhibition (IC50) in [6] worked out at 10.7 µM; in series [4], 2.22 µM. In addition, the “Selectivity Index” value in series [8] was determined as 70.

With `O=C(Nc1c(F)c(F)c(-c2cccc(OC(F)(F)F)c2)c(F)c1F)c1no[nH]c1=O`, in [2], the Activity was greater than 100 µM. For the same molecule, the half-inhibitory concentration (IC50) in series [4] was 68.3 µM.

Turning to `O=C(Nc1c(F)c(F)c(-c2ccccc2)c(F)c1F)c1c(O)nnn1CC1CC1`, in [2], the Activity came to 6 µM. The IC50 in [4] came out at 3.22 µM.

On to `O=C(Nc1c(F)c(F)c(-c2ccccc2)c(F)c1F)c1nn(CC2CC2)nc1O`, for which the Activity in series [2] was 11 µM. The IC50 in [4] amounted to 7.13 µM.

Turning to `O=C(Nc1c(F)c(F)c(-c2cccc(OC(F)(F)F)c2)c(F)c1F)c1nsnc1O`, in series [2], the Activity was determined as 5.2 µM. The half-inhibitory concentration (IC50) in [4] amounted to 2.5 µM.
